Laboratory results published in ChEMBL document CHEMBL1153093, “Synthesis and structure-activity relationships of cassiarin A as potential antimalarials with vasorelaxant activity” (Bioorg Med Chem, 2009).
The source made the active and inactive calls. No cut-off for these calls is given here.

Assays:
MCF7 = experiment: Cytotoxicity against human MCF7 cells after 48 hrs by MTT assay; type: cell-based; conditions: MCF7, 48 h
How it was run: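 MCF7 human breast adenocarcinoma cells seeded at 5 × 10³ cells/well and preincubated 24 h at 37 °C, 5% CO₂. Compounds were added at various concentrations for 48 h at 37 °C. MTT solution (5 mg/mL stock) was added for 2 h, and formazan was dissolved in 10% SDS–0.01 N HCl. OD was read at 550/700 nm in triplicate wells, and IC₅₀ was taken from % living cells vs control.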

Aorta [1] = experiment: Vasorelaxant activity in Wistar rat endothelium-intact thoracic aortic rings assessed as inhibition of phenylephrine-induced tissue contraction at 30 uM; type: functional, tissue-based
How it was run: (§1)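 Thoracic aorta rings, 3 mm, in Krebs–Henseleit solution (95% O₂/5% CO₂, 37 °C), equilibrated 60 min at 1.0 g resting tension. Rings were contracted with 3 × 10⁻⁷ M phenylephrine. Endothelium was accepted if 10⁻⁵ M acetylcholine gave 80% relaxation. At the contraction plateau, samples were added at 1 × 10⁻⁶–3 × 10⁻⁵ M. Tension was recorded isometrically; data are mean ± SEM with ANOVA/Bonferroni.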

Plasmodium falciparum = experiment: Antimalarial activity against chloroquine-sensitive Plasmodium falciparum 3D7 by giemsa stain
[2] = Selectivity index, ratio of IC50 for human MCF7 to IC50 for chloroquine-sensitive Plasmodium falciparum 3D7
Aorta [3] = experiment: Vasorelaxant activity in Wistar rat endothelium-intact thoracic aortic rings assessed as inhibition of phenylephrine-induced tissue contraction; type: functional, tissue-based; how it was run: as §1
Aorta [4] = experiment: Vasorelaxant activity in Wistar rat endothelium-removed thoracic aortic rings assessed as inhibition of phenylephrine-induced tissue contraction; type: functional, tissue-based
How it was run: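 Isolated thoracic aorta rings, 3 mm, in oxygenated Krebs–Henseleit solution at 37 °C, equilibrated 60 min under 1.0 g tension. Rings were precontracted with 3 × 10⁻⁷ M phenylephrine, and at the plateau samples were added at 1 × 10⁻⁶–3 × 10⁻⁵ M. Relaxation was recorded by force transducer; data are mean ± SEM.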

[5] = Vasorelaxant activity in Wistar rat endothelium-intact thoracic aortic rings assessed as inhibition of phenylephrine-induced tissue contraction in presence of NO synthase-inhibitor L-NMMA; type: functional; conditions: Thoracic aorta

SMILES	IC50 (MCF7) [µM]	Activity (Aorta [1])	IC50 (Plasmodium falciparum) [µM]	Ratio IC50 [2]	Activity (Aorta [3])	Activity (Aorta [4])	Activity [5]
Cc1cc2c3c(cc(C)n2C)cc(=O)cc3o1	> 100	inactive	23.3	> 4.2			
Cc1cc2c3c(cc(C)n2-c2ccccc2)cc(=O)cc3o1	> 100	inactive	0.09	> 1110			
CC1=Cc2nc(C)cc3cc(OCc4ccccc4)cc(c23)O1 [CASSIARIN A BENZYL ETHER]	72.2		14.9	4.8			
CC1=Cc2nc(C)cc3cccc(c23)O1 [7-DEHYDROXYCASSIARIN A]	> 100		5.4	> 18			
CC(=O)Oc1cc2c3c(nc(C)cc3c1)C=C(C)O2 [ACETYLCASSIARIN A]	> 100		1.2	> 83			
CCN(CC)CCCC(C)Nc1ccnc2cc(Cl)ccc12 (configuration not stated) [CHLOROQUINE]	36.1						
COc1cc2c3c(nc(C)cc3c1)C=C(C)O2 [CASSIARIN A METHYL ETHER]	87.8	Active	3.6	> 24	Dose-dependent effect	inactive	
CCCCn1c(C)cc2cc(=O)cc3oc(C)cc1c23	> 100	inactive	4.2	> 23			
COC(=O)CCCn1c(C)cc2cc(=O)cc3oc(C)cc1c23 [CASSIARIN B]	> 100	inactive	22	> 4.5			
CC1=Cc2nc(C)cc3cc(OC(=O)c4ccccc4)cc(c23)O1 [BENZOYLCASSIARIN A]	> 100		1.2	> 83			
CC1=Cc2nc(C)cc3cc(O)cc(c23)O1 [CASSIARIN A]	> 100	Active	0.023	> 4350	Dose-dependent effect	inactive	
CNC(=N)NCCC[C@H](N)C(=O)O							inactive
CCCC(=O)Oc1cc2c3c(nc(C)cc3c1)C=C(C)O2 [BUTYROYLCASSIARIN A]	> 100	Active	4.1	> 24			
CCCCOc1cc2c3c(nc(C)cc3c1)C=C(C)O2 [CASSIARIN A BUTYL ETHER]	76.7		3	> 26			
CC1=Cc2nc(C)cc3cc(OS(=O)(=O)C(F)(F)F)cc(c23)O1	> 100		0.41	> 244			
